Assay results as given in PubChem BioAssay AID602300 (The Scripps Research Institute Molecular Screening Center, 2012).
Activity calls are given as the source filed them.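 The calls were made as follows: active = inhibition of at least 50%; inactive = inhibition below 50%.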

Molecular target: Diacylglycerol lipase-beta (Mus musculus) (UniProt Q91WC9)
Experiment: mouse DAGLb inhibitors by competitive ABPP, late-stage follow-up, biochemical, gel-based fluorescence, overexpressed mouse, set 3 (AID 602300)
Details: HEK293T membrane mDAGLb, at 1 µM, active compounds read high
Outline: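 Test system: HEK293T membranes with overexpressed mouse DAGLb; Amount: 0.3 mg/mL membrane protein; Technique: SDS-PAGE with in-gel fluorescence scan, band integrated optical density; Schedule: 30 min compound plus 30 min probe, 37 °C; Measure: percent inhibition of DAGLb band versus DMSO and blank-gel references; Medium: Dulbecco's PBS (DPBS).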

Chain of Diacylglycerol lipase-beta (Mus musculus) (Q91WC9 whole entry, looked up): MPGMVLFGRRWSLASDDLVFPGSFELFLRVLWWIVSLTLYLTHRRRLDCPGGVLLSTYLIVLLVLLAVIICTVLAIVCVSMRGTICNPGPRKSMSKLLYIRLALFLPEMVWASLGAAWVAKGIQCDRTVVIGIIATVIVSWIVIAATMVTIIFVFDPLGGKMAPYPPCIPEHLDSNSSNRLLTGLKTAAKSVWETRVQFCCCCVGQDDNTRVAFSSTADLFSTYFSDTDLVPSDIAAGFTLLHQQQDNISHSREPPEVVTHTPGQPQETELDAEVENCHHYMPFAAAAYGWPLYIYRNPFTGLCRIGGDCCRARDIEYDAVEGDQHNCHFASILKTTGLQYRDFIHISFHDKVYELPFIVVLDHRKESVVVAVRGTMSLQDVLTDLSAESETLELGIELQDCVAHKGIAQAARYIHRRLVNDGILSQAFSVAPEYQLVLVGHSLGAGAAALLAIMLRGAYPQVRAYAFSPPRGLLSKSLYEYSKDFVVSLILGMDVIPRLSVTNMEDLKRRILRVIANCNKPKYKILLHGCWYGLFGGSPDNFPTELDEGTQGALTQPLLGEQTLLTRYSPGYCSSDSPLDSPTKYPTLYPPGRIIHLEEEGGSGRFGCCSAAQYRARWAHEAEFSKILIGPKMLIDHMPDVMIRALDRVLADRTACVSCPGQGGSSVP

Row | SMILES | inhibition
1 | O=C(c1ccc(-c2ccc(-c3cn(C(=O)N4CCCCC4c4ccccc4)nn3)cc2)cc1)N1CCCCC1 (configuration not stated) | 0% (inactive)
2 | O=C(c1ccc(-c2ccc(-c3cn(C(=O)N4CCCCC4Cc4ccccc4)nn3)cc2)cc1)N1CCCCC1 (configuration not stated) | 39% (inactive)
3 | O=C(O)c1cccc(-c2ccc(-c3cn(C(=O)N4CCCCC4c4ccccc4)nn3)cc2)c1 (configuration not stated) | 6% (inactive)
4 | O=C(O)c1cccc(-c2ccc(-c3cn(C(=O)N4CCCCC4Cc4ccccc4)nn3)cc2)c1 (configuration not stated) | 50%
5 | O=C(N1CCCCC1c1ccccc1)n1cc(-c2ccc(-c3cccc(CO)c3)cc2)nn1 (configuration not stated) | 0% (inactive)
6 | O=C(O)c1cccc(-c2ccc(-c3cn(C(=O)N4CCCCC4CCc4ccccc4)nn3)cc2)c1 (configuration not stated) | 4% (inactive)

More lines, now with the values ahead:

Row | inhibition | SMILES
7 | 0% (inactive) | O=C(N1CCCCC1c1ccccc1)n1cc(-c2ccc(-c3ccc(CO)cc3)cc2)nn1 (configuration not stated)
8 | 0% (inactive) | O=C(c1cccc(-c2ccc(-c3cn(C(=O)N4CCCCC4c4ccccc4)nn3)cc2)c1)N1CCCCC1 (configuration not stated)
9 | 84% | O=C(N1CCCCC1Cc1ccccc1)n1cc(-c2ccc(-c3cccc(CO)c3)cc2)nn1 (configuration not stated)
10 | 0% (inactive) | NC(=O)c1ccc(-c2ccc(-c3cn(C(=O)N4CCCCC4c4ccccc4)nn3)cc2)cc1 (configuration not stated)
11 | 1% (inactive) | O=C(O)c1ccc(-c2ccc(-c3cn(C(=O)N4CCCCC4CCc4ccccc4)nn3)cc2)cc1 (configuration not stated)
12 | 0% (inactive) | O=C(N1CCCCC1c1ccccc1)n1cc(-c2ccc(-c3ccccc3CO)cc2)nn1 (configuration not stated)
